The values that follow come from the RNAGym collection of RNA variant scans (doi:10.1126/science.aae0568).

Fewer inactive variants are shown than the library holds. Bounds are passed on as bounds.

B1: tRNA (parent)
chain: GUUCCGUUGGCGUAAUGGUAACGCGUCUCCCUCCUAAGGAGAAGACUGCGGGUUCGAGUCCCGUACGGAACG

Variants of B1 are the subject of the series. The experiment in a line: yeast fitness relative to wild type (ratio to wild type); higher = fitter; tRNA-Arg(CCU), competitive growth, 37 C, YPD. The essentials: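 The tRNA-Arg(CCU) gene variants were made by chemical synthesis with a 3% per-site mutation rate at 69 sites and inserted at the native genomic locus of Saccharomyces cerevisiae. After pooling, the strains were competed in YPD at 37°C for 24 hours in six parallel replicates. Gene amplicons from the start population and each end population were read by 100-nucleotide paired-end sequencing, and Darwinian fitness relative to wild type was taken from genotype frequency changes. Genotypes needed ≥ 100 starting reads, and estimates < 0.5 were set to 0.5.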
As for C5U G10C C30G C34U A42C G52A, the yeast fitness was not above 0.5. In the case of C5U G41A it was 0.906; in that of C5U C30U, 0.942.

Take C5U C30G: the yeast fitness turned out to be 0.676.

With C5U G12C U32A U35A U54C, the yeast fitness is not above 0.5. In the case of C5U C62U it was 1.03; in that of C5U C33U A36C U54C, not above 0.5. In the case of C5U C34U C60U it was not above 0.5; in that of C5U C27U U35G A36G G58C C66U, not above 0.5. The result for C5U G17A C60A reads not above 0.5; that for C5U C29G C31G A36U A37C A57C G68C, not above 0.5. Turning to C5U G44A C55U, the yeast fitness was determined as 0.629. On to C5U G9C A36G C60G A70G, for which the yeast fitness was not above 0.5.

For C5U G25C C29A, the yeast fitness is not above 0.5.

On to C5U G18C U26G, for which the yeast fitness is not above 0.5. The result for C5U C29A A42G C61G reads not above 0.5. The result for C5U G25A U32G reads not above 0.5. On to C5U G18A G25C A69C, for which the yeast fitness was not above 0.5. Turning to C5U C29A U32C C60A, the yeast fitness is 0.596. In the case of C5U G25A A70U it was 1.05. As for C5U C30U A42C C60G, the yeast fitness was not above 0.5. In the case of C5U C34G U35C it was 0.533; in that of C5U C34G, 0.788; in that of C5U C34U, 0.746. In the case of C5U C33U U54C G58A it was 0.703.

Regarding C5U C34U A40C, the yeast fitness was not above 0.5. Consider C5U G10C C30A A36U A42C, for which the yeast fitness is not above 0.5. The result for C5U C49A C66U reads 0.551; that for C5U C30G A57C, 0.715; that for C5U G9C G52C U54C A69C, not above 0.5.

Take C5U G18A C30A G58A G68U: the yeast fitness was found to be 0.581. In the case of C5U C34A C55U it was 0.529; in that of C5U G18A G44C, 0.638.

As for C5U C34A U53A, the yeast fitness came to 0.562. In the case of C5U C29U A36G U59A, the yeast fitness was not above 0.5. The result for C5U C34A G67A reads not above 0.5; that for C5U C31U G41A U64C, not above 0.5. The result for C5U G6A A15U A21G U54G reads not above 0.5; that for C5U C55U, 0.864; that for C5U C30U A37C U54A, not above 0.5.

For C5U G39A, the yeast fitness is 0.938. In the case of C5U G39U it was 0.823. In the case of C5U G6C it was 0.818; in that of C5U G10A A21G G39A G48C, 0.598; in that of C5U G12C G44C, 0.53. In the case of C5U G6C C11A C31G A36C it was not above 0.5; in that of C5U G17C C29A C46G G56A, not above 0.5. As for C5U G12A A45C, the yeast fitness was determined as 0.782. The result for C5U G48A C55U A65C reads 0.556. The result for C5U C29U G38C reads not above 0.5. The result for C5U G23A G25C reads 0.65; that for C5U G17C A21U A40G U47G G48C, not above 0.5; that for C5U G18A A40U U47C U53C G68A, not above 0.5. Consider C5U G17C C27U A65G, for which the yeast fitness was not above 0.5. C5U G18A U28A G56A C61G: the yeast fitness was found to be 0.626.

Turning to C5U G9A C49A, the yeast fitness turned out to be 0.513. The result for C5U C31U U47C reads 0.701; that for C5U G10A A70U, 0.609. The result for C5U C31A A40G C61U A65U reads not above 0.5; that for C5U C61A G68A, not above 0.5.

C5U C33U C62A: the yeast fitness came out at 0.579. In the case of C5U C61U A70G it was 0.609; in that of C5U G12A A40U G44U A45G C60A, not above 0.5; in that of C5U G17A C60G G67A, not above 0.5. Consider C5U C27U A36G, for which the yeast fitness was 0.75. Regarding C5U C55G A69U, the yeast fitness was not above 0.5. Consider C5U C30G A69C A70G, for which the yeast fitness is not above 0.5. On to C5U C29U C34G, for which the yeast fitness is not above 0.5. In the case of C5U G10A A20G A36U A43C C61G it was not above 0.5. In the case of C5U G9A C22A C55G it was not above 0.5; in that of C5U G17A A40U A42C C49A C66A, 0.593; in that of C5U C31G A40G A45G C46G G48A C62U G63A, not above 0.5.

For the variant C5U G25C A42U, the yeast fitness worked out at 0.639. Regarding C5U C31U C34U, the yeast fitness is not above 0.5. Consider C5U C31G G41A G52C C60U C62G C66G, for which the yeast fitness was not above 0.5. As to C5U G17C U26G A69U, the yeast fitness is not above 0.5.

Consider C5U C34A C55G A69U, for which the yeast fitness is not above 0.5. In the case of C5U G48A C55U C66U it was 0.521; in that of C5U G18A, 0.76; in that of C5U C49U C66A G67A, not above 0.5. In the case of C5U C29G C30A G63A U64G A69C it was 0.572; in that of C5U C30A A42U A69C, not above 0.5; in that of C5U C46U C55A G56C, not above 0.5. The result for C5U G41A C55G C66U reads not above 0.5; that for C5U G48A A69C, 0.758.

On to C5U C49U, for which the yeast fitness was 0.953. In the case of C5U C49A it was 0.78. In the case of C5U G10C A15G G67U, the yeast fitness was not above 0.5.

With C5U C33U, the yeast fitness is 0.71.

Take C5U G25A C49A A69U: the yeast fitness was not above 0.5. As for C5U G10A C27G G48C C61G, the yeast fitness is not above 0.5. In the case of C5U G12A A69C it was 0.724; in that of C5U C27U, 1.09; in that of C5U G10A C66U, 0.574. The result for C5U C27G U28A C30G C31U G67A reads not above 0.5; that for C5U C27G U35G G44A, not above 0.5; that for C5U C27G U47C A70U, not above 0.5. In the case of C5U G44A it was 1.08; in that of C5U G10C, 0.629. Regarding C5U G10A, the yeast fitness is 0.702. Consider C5U G17A A40U A42C C49A, for which the yeast fitness was found to be 0.684. The result for C5U C46U U59G reads 0.538; that for C5U G17A C66A, 0.522; that for C5U G18C C22U G50A, 0.572. In the case of C5U C30A C33G A42C C60A C66A A69C, the yeast fitness was not above 0.5. The result for C5U G44C A45U reads 0.657; that for C5U G38C G48C G52A, not above 0.5. In the case of C5U C33G C61A C66U it was not above 0.5. Take C5U C31G A57U: the yeast fitness is not above 0.5.

As for C5U G10A A14U C31A C46A A65U, the yeast fitness is not above 0.5.

C5U G38C G39C A40G G44A C46G G52A: the yeast fitness was not above 0.5. In the case of C5U G9C C11G C24A U26G C31G A45U C61U it was not above 0.5.

As for C5U G18C U26C C30U C31G A70C, the yeast fitness was not above 0.5. On to C5U G44C C61U, for which the yeast fitness stood at 0.702. In the case of C5U C49U G56U it was 0.538; in that of C5U C29U A43G, 0.632; in that of C5U C29G C30G, not above 0.5.

Regarding C5U C61A G67A, the yeast fitness came to 0.576. The result for C5U C61G G67U reads not above 0.5. The result for C5U C29U G44A reads 0.868; that for C5U G25A U26A G56C A65C, not above 0.5. As to C5U G44C G68C, the yeast fitness came out at 0.697. In the case of C5U G6A C11A U19A A69U it was not above 0.5. The result for C5U G12A A40U A45G C60A G63A reads not above 0.5; that for C5U C46G A65G, 0.661; that for C5U C34G A37U C49G G56A, not above 0.5. In the case of C5U C34A G56A it was not above 0.5; in that of C5U C34U U35C A70C, not above 0.5. As for C5U G9A, the yeast fitness came out at 0.972. In the case of C5U G18A A40U U47C it was 0.501; in that of C5U G9A C22U, 0.593; in that of C5U G12C, 0.818. In the case of C5U G12A it was 0.959. In the case of C5U C46U C60G it was not above 0.5; in that of C5U G18A A40U U47C G68A, 0.617; in that of C5U C49G A69U, 0.629.

Take C5U C31U G41C A43C C60G: the yeast fitness is not above 0.5. With C5U G12A C60G, the yeast fitness was not above 0.5.

As for C5U C29A A69C, the yeast fitness was not above 0.5. In the case of C5U G38C A65U it was not above 0.5; in that of C5U C33U C34U G58C G63A, not above 0.5; in that of C5U C46G, 0.93. For the variant C5U G10C C27G U28C G39C C46G A65G, the yeast fitness was not above 0.5. The result for C5U C34A G38C reads not above 0.5.

Consider C5U C27U G41A, for which the yeast fitness is 0.573. The result for C5U C31U A37C A43U G50C A57G reads not above 0.5. Regarding C5U G10A G12A U53A, the yeast fitness is not above 0.5. In the case of C5U C31G C33G C34U C49U G68A it was 0.543.

C5U G48A C55U: the yeast fitness came out at 0.558. As to C5U G25C A42U A69U, the yeast fitness is not above 0.5. In the case of C5U G38C G41C C60G it was not above 0.5. In the case of C5U G39A G48A A57U it was 0.565. In the case of C5U C29U G50C U59A it was not above 0.5; in that of C5U G41A G52A, not above 0.5; in that of C5U G41A G52C, not above 0.5. On to C5U G17U C29G C31G A36U A37C A69C, for which the yeast fitness is not above 0.5. In the case of C5U C62U A65C, the yeast fitness stood at 0.739.

As for C5U C31G U47C G48C, the yeast fitness is not above 0.5. In the case of C5U G12C A69U it was 0.62. The result for C5U C31A G56A reads 0.562; that for C5U G39A A45C, 0.76; that for C5U C31G U59C, 0.913. The result for C5U G6A A40C C46A reads 0.578; that for C5U G48A, 0.891; that for C5U C30A C33G A42C C62A, not above 0.5.

Consider C5U G10A U16A A65G, for which the yeast fitness was not above 0.5. In the case of C5U G9C G23A G50A A65U it was not above 0.5.
